According to ChEMBL document CHEMBL2311405, “Synthesis and biological evaluation of indenoisoquinolines that inhibit both tyrosyl-DNA phosphodiesterase I (Tdp1) and topoisomerase I (Top1)” (J Med Chem, 2013):
Calls of active or inactive are those of the source. The rule behind the calls is not given here.

Key:
SF-539 = assay: Growth inhibition of human SF539 cells; type: functional
In short: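 Human cancer cell line panel, compounds tested at concentrations up to 10 μM. GI50 per cell line is the mean of two determinations where a standard error is given, otherwise from one determination.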

MDA-MB-435 = assay: Growth inhibition of human MDA-MB-435 cells; type: functional
SN12C = assay: Growth inhibition of human SN12C cells; type: functional
DU-145 = assay: Growth inhibition of human DU145 cells; type: functional
OVCAR-3 = assay: Growth inhibition of human OVCAR3 cells; type: functional
UACC-62 = assay: Growth inhibition of human UACC62 cells; type: functional
HCT-116 = assay: Growth inhibition of human HCT116 cells; type: functional
HOP-62 = assay: Growth inhibition of human HOP62 cells; type: functional
[1] = biological target: T1, DNA topoisomerase 1 (Homo sapiens) (UniProt P11387); assay: Inhibition of recombinant Top1 (unknown origin) using 3'-[32P]-end-labeled 117 bp oligonucleotide as substrate after 20 mins by SDS-PAGE analysis relative to 1 uM MJ-3-65
T1 sequence (whole entry): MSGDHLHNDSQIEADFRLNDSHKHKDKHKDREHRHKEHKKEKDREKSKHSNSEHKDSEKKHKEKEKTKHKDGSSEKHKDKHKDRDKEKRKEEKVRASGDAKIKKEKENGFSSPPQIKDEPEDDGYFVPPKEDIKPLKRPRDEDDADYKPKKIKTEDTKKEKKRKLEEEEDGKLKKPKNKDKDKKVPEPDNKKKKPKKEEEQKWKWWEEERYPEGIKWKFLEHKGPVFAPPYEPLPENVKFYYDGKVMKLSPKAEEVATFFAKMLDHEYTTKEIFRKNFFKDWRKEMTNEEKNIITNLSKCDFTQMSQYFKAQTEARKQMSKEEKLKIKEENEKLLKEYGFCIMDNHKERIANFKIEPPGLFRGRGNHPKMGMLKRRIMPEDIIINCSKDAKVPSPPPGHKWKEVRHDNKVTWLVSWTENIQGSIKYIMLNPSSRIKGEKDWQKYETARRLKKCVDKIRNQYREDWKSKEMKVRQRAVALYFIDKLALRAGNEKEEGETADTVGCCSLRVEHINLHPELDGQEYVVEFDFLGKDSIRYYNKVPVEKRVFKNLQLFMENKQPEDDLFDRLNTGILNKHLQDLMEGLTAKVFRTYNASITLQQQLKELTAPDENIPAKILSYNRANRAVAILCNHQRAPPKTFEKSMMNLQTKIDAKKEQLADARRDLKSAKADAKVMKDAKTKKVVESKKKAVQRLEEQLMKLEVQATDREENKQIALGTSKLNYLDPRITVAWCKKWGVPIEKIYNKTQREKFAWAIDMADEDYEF

[2] = biological target: Tyrosyl-DNA phosphodiesterase 1 (Homo sapiens, UniProt Q9NUW8); assay: Inhibition of recombinant Tdp1 (unknown origin) using 5'-[32P]-labeled single-stranded DNA oligonucleotide containing 3'-phosphotyrosine as substrate after 15 mins by PAGE analysis
Sequence of Tyrosyl-DNA phosphodiesterase 1 (Q9NUW8 whole entry): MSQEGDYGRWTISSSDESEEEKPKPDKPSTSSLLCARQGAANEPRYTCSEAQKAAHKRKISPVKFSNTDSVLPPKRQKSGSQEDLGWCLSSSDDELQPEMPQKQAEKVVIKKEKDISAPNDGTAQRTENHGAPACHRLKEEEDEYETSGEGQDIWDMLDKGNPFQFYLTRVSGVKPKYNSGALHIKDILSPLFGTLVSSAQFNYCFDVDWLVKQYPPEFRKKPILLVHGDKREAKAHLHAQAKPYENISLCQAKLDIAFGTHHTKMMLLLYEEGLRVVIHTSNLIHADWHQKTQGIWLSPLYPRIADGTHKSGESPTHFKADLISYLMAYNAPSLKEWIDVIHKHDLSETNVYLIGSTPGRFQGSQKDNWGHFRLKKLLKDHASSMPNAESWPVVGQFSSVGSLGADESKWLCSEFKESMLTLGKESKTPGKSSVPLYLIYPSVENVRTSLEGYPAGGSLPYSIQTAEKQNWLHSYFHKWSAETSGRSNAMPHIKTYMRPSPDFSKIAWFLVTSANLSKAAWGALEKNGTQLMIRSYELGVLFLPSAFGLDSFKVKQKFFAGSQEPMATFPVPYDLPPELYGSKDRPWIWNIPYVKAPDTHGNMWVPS

[3] = biological target: T1, DNA topoisomerase 1 (Homo sapiens); assay: Inhibition of recombinant Top1 (unknown origin) using 3'-[32P]-end-labeled 117 bp oligonucleotide as substrate after 20 mins by SDS-PAGE analysis
In short: (§1)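 3′-[32P]-end-labeled 117-bp DNA at 2 nM incubated with recombinant Top1 at 25 °C for 20 min across a range of compound concentrations. Stopped with SDS (0.5% final) plus formamide loading dye, then 20% denaturing PAGE. Dried gels were phosphorimaged.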

[4] = biological target: T1, DNA topoisomerase 1 (Homo sapiens); assay: Inhibition of recombinant Top1 (unknown origin) using 3'-[32P]-end-labeled 117 bp oligonucleotide as substrate assessed as suppression of DNA cleavage at 100 uM by SDS-PAGE analysis; in short: as §1

| GI50 (MDA-MB-435) [µM] | GI50 (DU-145) [µM] | GI50 (OVCAR-3) [µM] | GI50 (HCT-116) [µM] | SMILES | GI50 (SN12C) [µM] | GI50 (UACC-62) [µM] | IC50 [2] [µM] | inhibition [3] | other results |
| --- | --- | --- | --- | --- | --- | --- | --- | --- | --- |
| 0.23 | 0.12 | 0.13 | 0.18 | NCCCn1c2c(c3ccc(N)cc3c1=O)C(=O)c1ccccc1-2 | 0.23 | 0.3 |  |  | GI50 (SF-539): 0.34 µM; GI50 (HOP-62): 0.27 µM |
|  |  |  |  | COc1ccc2c(c1)-c1c(c3ccc([N+](=O)[O-])cc3c(=O)n1CCCN1CCOCC1)C2=O |  |  | > 111 |  | inhibition [1]: Active |
|  |  |  |  | CC(=O)Nc1ccc2c3c(n(CCCN)c(=O)c2c1)-c1ccccc1C3=O |  |  |  | inactive |  |
|  |  |  |  | CC(=O)Nc1ccc2c3c(n(CCCN)c(=O)c2c1)-c1ccccc1C3O (stereo not given) |  |  |  | inactive |  |
|  |  |  |  | NCCCn1c2c(c3ccc(NC(=O)CCCC(=O)O)cc3c1=O)C(=O)c1ccccc1-2 |  |  | > 111 | inactive |  |
|  |  |  |  | N#Cc1ccc2c3c(n(CCCn4ccnc4)c(=O)c2c1)-c1ccccc1C3=O |  |  | > 111 |  | inhibition [1]: Active |
|  |  |  |  | NCCCn1c2c(c3ccc(NC(=O)CCCCC(=O)O)cc3c1=O)C(=O)c1ccccc1-2 |  |  | > 111 | inactive |  |
| 2.05 | 0.54 | 1.47 | 0.38 | COC(=O)CCCC(=O)Nc1ccc2c3c(n(CCCN)c(=O)c2c1)-c1ccccc1C3=O | 1.02 | 1.22 |  | inactive | GI50 (SF-539): 1.47 µM; GI50 (HOP-62): 0.79 µM |
|  |  |  |  | NCCCn1c2c(c3ccc(NC(=O)CC(=O)O)cc3c1=O)C(=O)c1ccccc1-2 |  |  | > 111 | inactive |  |
|  |  |  |  | COC(=O)C(=O)Nc1ccc2c3c(n(C)c(=O)c2c1)-c1ccccc1C3=O |  |  | > 111 | inactive |  |
|  |  |  |  | NCCCn1c2c(c3ccc(NC(=O)C(=O)O)cc3c1=O)C(=O)c1ccccc1-2 |  |  | > 111 | inactive |  |
|  |  |  |  | COc1ccc2c(c1)C(=O)c1c-2n(CCCN(C)C)c(=O)c2cc(I)ccc12 |  |  |  |  | inhibition [4]: Active; inhibition [1]: Active |
| 0.62 | 0.24 | 1.72 | 0.05 | CN(C)CCCn1c2c(c3ccc(C#N)cc3c1=O)C(=O)c1ccccc1-2 | 0.19 | 0.19 |  |  | GI50 (SF-539): 1.12 µM; GI50 (HOP-62): 0.26 µM; inhibition [1]: Active |
| 3.05 | 1.68 | 3.12 | 0.44 | CCOC(=O)CNc1ccc2c3c(n(CCCN)c(=O)c2c1)-c1ccccc1C3=O | 1.75 | 2.25 |  |  | GI50 (SF-539): 8.91 µM; GI50 (HOP-62): 0.93 µM |
| 1.97 | 0.43 | 0.87 | 0.19 | O=C1c2ccccc2-c2c1c1ccc([N+](=O)[O-])cc1c(=O)n2CCCO | 0.47 | 0.31 |  |  | inhibition [1]: Active |
|  |  |  |  | CC(C)(C)OC(=O)NCCCn1c2c(c3ccc(NC(=O)CCCC(=O)O)cc3c1=O)C(=O)c1ccccc1-2 |  |  | > 111 | inactive |  |
|  |  |  |  | Cn1c2c(c3ccc(NC(=O)CC(=O)O)cc3c1=O)C(=O)c1ccccc1-2 |  |  | > 111 |  |  |
| 1.14 | 1.51 | 1.6 | 0.33 | NCCCn1c2c(c3ccc(NCC(=O)O)cc3c1=O)C(=O)c1ccccc1-2 | 0.49 | 0.72 |  | inactive | GI50 (SF-539): 1.79 µM; GI50 (HOP-62): 0.65 µM |
|  |  |  |  | NCCCn1c2c(c3ccccc3c1=O)C(=O)c1ccccc1-2 |  |  |  |  | inhibition [1]: Active |
|  |  |  |  | COC(=O)CCC(=O)Nc1ccc2c3c(n(CCCNC(=O)OC(C)(C)C)c(=O)c2c1)-c1ccccc1C3=O |  |  | > 111 | inactive |  |
|  |  |  |  | NCCCn1c2c(c3ccc(NC(=O)CCC(=O)O)cc3c1=O)C(=O)c1ccccc1-2 |  |  | > 111 | inactive |  |

| SMILES | GI50 (MDA-MB-435) [µM] | GI50 (DU-145) [µM] | GI50 (OVCAR-3) [µM] | GI50 (HCT-116) [µM] | GI50 (SN12C) [µM] | GI50 (UACC-62) [µM] | IC50 [2] [µM] | inhibition [3] | other results |
| --- | --- | --- | --- | --- | --- | --- | --- | --- | --- |
| COC(=O)CC(=O)Nc1ccc2c3c(n(CCCN)c(=O)c2c1)-c1ccccc1C3=O | 2.33 | 1.57 | 3.22 | 0.54 | 1.46 | 1.69 | 18 |  | GI50 (SF-539): 4.03 µM; GI50 (HOP-62): 1.56 µM |
